Reference: ChEMBL document CHEMBL1142991, “Structure-activity relationship study to understand the estrogen receptor-dependent gene activation of aryl- and alkyl-substituted 1H-imidazoles” (J Med Chem, 2007)
Active and inactive are the calls of the source. No cut-off for these calls is given here.

Experiments:
MCF7-2A [1] = experiment: Activation of transcriptional activity at ERalpha expressed in MCF7-2a cells assessed as luciferase expression at 10 uM relative to estradiol; format: functional, cell-based, Homo sapiens; settings: for EC50: Homo sapiens, MCF7-2A, in the assay text read “relative to estradiol” for “at 10 uM relative to estradiol”
Outline: (§1)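 Reporter cells: MCF-7-2a (stable ERE_wtcluc) kept one week in DMEM with L-glutamine, antibiotics, dextran/charcoal-treated BCS (50 mL/L); seeded ~2.2 × 10⁵ cells/mL in six-well plates, compound added after 24 h at 10^-5 to 10^-10 M, 50 h incubation; lysed, luciferase luminescence read 10 s, normalized to Bradford protein; expressed as % of 10^-8 M estradiol; triplicate, single experiment.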

Homo sapiens = organism: Homo sapiens; experiment: Decrease in COX activity
[2] = target: T1, Estrogen receptor (Bos taurus) (UniProt P49884); experiment: Displacement of [3H]estradiol from calf ER alpha after 16 hrs relative to estradiol
T1 sequence (whole entry): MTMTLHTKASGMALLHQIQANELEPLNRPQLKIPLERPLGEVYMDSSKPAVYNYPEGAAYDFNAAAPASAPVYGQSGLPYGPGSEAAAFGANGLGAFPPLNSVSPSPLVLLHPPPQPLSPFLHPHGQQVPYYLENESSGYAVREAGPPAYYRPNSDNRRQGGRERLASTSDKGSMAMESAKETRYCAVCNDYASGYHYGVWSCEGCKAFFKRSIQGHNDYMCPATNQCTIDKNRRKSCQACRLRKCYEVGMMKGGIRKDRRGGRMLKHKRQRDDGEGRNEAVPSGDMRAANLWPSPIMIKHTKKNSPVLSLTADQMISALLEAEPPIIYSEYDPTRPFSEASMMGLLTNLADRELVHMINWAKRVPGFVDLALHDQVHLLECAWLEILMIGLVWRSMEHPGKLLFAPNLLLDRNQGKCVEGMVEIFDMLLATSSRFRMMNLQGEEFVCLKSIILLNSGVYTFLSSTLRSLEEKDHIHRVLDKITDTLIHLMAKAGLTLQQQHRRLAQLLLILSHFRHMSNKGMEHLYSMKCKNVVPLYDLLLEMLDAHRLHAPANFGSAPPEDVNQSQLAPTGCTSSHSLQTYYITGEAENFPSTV
Outline: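 Calf uterine cytosol as receptor source, shaken with 17β-[³H]estradiol and competitor at 4 °C for 16 h; dextran-coated charcoal stop, centrifugation, supernatant radioactivity counted. Six competitor concentrations; % bound label plotted against log concentration, and the concentration giving 50% displacement taken for competitor and for unlabeled estradiol to give relative binding affinity.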

MCF7-2A [3] = experiment: Activation of transcriptional activity at ERalpha expressed in MCF7-2a cells assessed as luciferase expression relative to estradiol; format: functional, cell-based; settings: Homo sapiens; outline: as §1

| Compound | Activity (MCF7-2A [1]) [%] | RBA [2] [%] | other results |
| --- | --- | --- | --- |
| CCc1c(-c2ccc(O)cc2)nc(-c2ccc(O)cc2)n1-c1ccccc1 | 60 |  |  |
| Oc1ccc(-c2nc(-c3ccc(O)cc3Cl)c(-c3ccccc3)n2-c2ccc(O)cc2)cc1 | 40 |  |  |
| Oc1ccc(-c2nc(-c3ccc(O)cc3)n(-c3ccc(O)cc3)c2-c2ccccc2)cc1 | 100 |  | EC50 (MCF7-2A [1]): 350 nM |
| Oc1ccc(-c2cn(-c3ccc(O)cc3)c(-c3ccc(O)cc3Cl)n2)cc1 |  |  | Activity (Homo sapiens): inactive |
| Oc1ccc(-n2cc(-c3ccc(O)cc3Cl)nc2-c2ccc(O)cc2Cl)cc1 |  | 0.09 | Activity (Homo sapiens): Active |
| Cc1c(-c2ccc(O)cc2Cl)nc(-c2ccc(O)cc2Cl)n1-c1ccc(O)cc1 |  | 0.11 |  |
| CCc1c(-c2ccc(O)cc2)nc(-c2ccc(O)cc2)n1-c1ccc(O)cc1 | 140 | 0.11 | EC50 (MCF7-2A [1]): 77 nM |
| Oc1ccc(-c2nc(-c3ccc(O)cc3Cl)cn2-c2ccc(O)cc2)cc1 |  |  | Activity (Homo sapiens): Active |
| CCc1c(-c2ccc(O)cc2)nc(-c2ccc(O)cc2Cl)n1-c1ccc(O)cc1 |  | 0.19 | EC50 (MCF7-2A [3]): 480 nM |
| Oc1ccc(-c2nc(-c3ccc(O)cc3Cl)n(-c3ccc(O)cc3)c2-c2ccccc2)cc1 | 50 |  |  |
| Cc1c(-c2ccc(O)cc2)nc(-c2ccc(O)cc2)n1-c1ccc(O)cc1 | 100 |  | EC50 (MCF7-2A [1]): 140 nM |
| CCc1c(-c2ccc(O)cc2)nc(-c2ccccc2)n1-c1ccc(O)cc1 | 90 |  | EC50 (MCF7-2A [3]): 61 nM |
